≈ marks a conversion by molar mass, not a printed value.
Experiments:
Mus musculus [1] = assay: Evaluated for its inhibitory effects on 12-O-tetradecanoylphorbol-13-acetate (TPA) -induced edema in mouse ear at a dose of 100 ug/site; format: functional
Procedure, shortened: (§1)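 Male ICR mice, 30–40 g, 10–15 per group. Test compound applied in 25 μL acetone/pyridine/water 97:2:1 containing TPA (200 μg/mL) to the inner surface of one ear. Killed with CO2 5 h later; 6-mm ear punch weighed wet for edema. ED50 taken from three-point dose titration curves.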

Rattus norvegicus [2] = species on record: Rattus norvegicus; assay: Inhibitory effects on passive cutaneous anaphylaxis in rats at a dose of 1 mg/site; format: functional
Procedure, shortened: (§2)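 Male SD rats, eight per group, sensitized intradermally at two dorsal sites with 0.05 mL anti-ovalbumin rat IgE serum diluted 1:8 in 0.9% saline. Compound applied topically to those sites 5 h before iv challenge 48 h later with 2 mg ovalbumin plus 5 mg Evans blue in 1 mL. Extravasated dye measured 30 min later; percent inhibition versus control group.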

Mus musculus [3] = assay: Inhibitory effects on arachidonic acid (AA) induced mouse ear edema at a dose of 100 ug/ear; format: functional
Procedure, shortened: (§3)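 Male ICR mice (30–40 g, 10–15 per group). Compound in 25 μL acetone/pyridine/water 97:2:1 with arachidonic acid (50 mg/mL) applied to inner surface of one ear. After 1 h, CO2 sacrifice, 6-mm disk punched, edema measured as change in wet weight versus controls.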

Rattus norvegicus [4] = species on record: Rattus norvegicus; assay: Evaluated for its antioxidative effect using the thiobarbituric acid (TBA) method in rat; format: functional
Procedure, shortened: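 Test sample in 67 mM phosphate buffer pH 7.4 mixed with 10% male Wistar rat (300–400 g) forebrain homogenate. Shaken 1 h at 37 °C, deproteinated with 20% TCA. Supernatant heated 10 min at 100 °C with 1.2% thiobarbiturate; absorbance read at 532 nm.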

Mus musculus [5] = species on record: Mus musculus; assay: Inhibitory effects on delayed type hypersensitive reaction in mouse ears at a dose of 300 ug/site; format: functional
Procedure, shortened: (§4)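 ICR mice, 10 or 12 per group, sensitized by abdominal swabbing with 0.1 mL antigen in acetone (7% picryl chloride or 1% OXA). DTH response assessed in mouse ears.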

Cavia porcellus [6] = species on record: Cavia porcellus; assay: Compound was evaluated for maximization test in guinea pigs and the erythema was observed for the experiment 3;1/2; format: functional
Procedure, shortened: (§5)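 Maximization test in guinea pigs with the dorsal neck region clipped and then shaved. Skin reactions were read at 24 and 48 h. Erythema was graded 0–4 and edema 0–3, and values are counts of animals at each grade. Groups held 6 animals, or 4 in the control-paired group.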

Cavia porcellus [7] = assay: Compound was evaluated for maximization test in guinea pigs and the edema was observed for the experiment 1; format: functional; procedure, shortened: as §5
Cavia porcellus [8] = assay: Compound was evaluated for maximization test in guinea pigs and the edema was observed for the experiment 2;4/4; format: functional; procedure, shortened: as §5
Cavia porcellus [9] = species on record: Cavia porcellus; assay: Compound was evaluated for maximization test in guinea pigs and the erythema was observed for the experiment 0; format: functional; procedure, shortened: as §5
Cavia porcellus [10] = species on record: Cavia porcellus; assay: Compound was evaluated for maximization test in guinea pigs and the erythema was observed for the experiment 4;0/2; format: functional; procedure, shortened: as §5
Cavia porcellus [11] = assay: Compound was evaluated for maximization test in guinea pigs and the edema was observed for the experiment 3; format: functional; procedure, shortened: as §5
Cavia porcellus [12] = species on record: Cavia porcellus; assay: Compound was evaluated for maximization test in guinea pigs and the erythema was observed for the experiment 2;3/0; format: functional; procedure, shortened: as §5
Cavia porcellus [13] = species on record: Cavia porcellus; assay: Compound was evaluated for maximization test in guinea pigs and the erythema was observed for the experiment 1; format: functional; procedure, shortened: as §5
Cavia porcellus [14] = assay: Compound was evaluated for maximization test in guinea pigs and the edema was observed for the experiment 0; format: functional; procedure, shortened: as §5
Oryctolagus cuniculus [15] = species on record: Oryctolagus cuniculus; assay: Compound was evaluated for primary irritation test by applying at the intact site and the average score was reported. Number of animals tested =6; format: toxicity, organism-based; settings: rabbit, in vivo, topical_or_ocular
Procedure, shortened: (§6)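 Rabbit backs shaved and depilated; 0.5 g compound applied to four sites (two intact, two abraded) under gauze for 24 h. Sites examined grossly 24 and 72 h after removing covering; scored by Draize method.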

Oryctolagus cuniculus [16] = species on record: Oryctolagus cuniculus; assay: Compound was evaluated for primary irritation test by applying at the abraded site and the average score was reported. Number of animals tested =6; format: toxicity, organism-based; settings: rabbit, in vivo, topical_or_ocular; procedure, shortened: as §6
Mus musculus [17] = species on record: Mus musculus; assay: Compound was evaluated for its effective dose to inhibit picryl chloride induced delayed type hypersensitivity; format: functional; procedure, shortened: as §4
Mus musculus [18] = assay: Compound was evaluated for its inhibitory effects on 12-O-tetradecanoylphorbol-13-acetate -induced edema; format: functional; procedure, shortened: as §1
Mus musculus [19] = species on record: Mus musculus; assay: Compound was evaluated for its effective dose to inhibit oxazolone- induced delayed type hypersensitivity; format: functional; procedure, shortened: as §4
Rattus norvegicus [20] = species on record: Rattus norvegicus; assay: Compound was evaluated for its inhibitory effects on passive cutaneous anaphylaxis in rats at a dose of 2.5 mg/site; format: functional; procedure, shortened: as §2
Mus musculus [21] = assay: Compound was evaluated for its inhibitory effects on arachidonic acid induced ear edema at a dose of 100 (ug / ear); format: functional; procedure, shortened: as §3
Rattus norvegicus [22] = species on record: Rattus norvegicus; assay: Compound was evaluated for its inhibitory effects on passive cutaneous anaphylaxis in rats at a dose of 1 mg/site; format: functional; procedure, shortened: as §2
Oryctolagus cuniculus [23] = species on record: Oryctolagus cuniculus; assay: Compound was evaluated for primary irritation test by applying at the intact site and the average score was reported. Number of animals tested =6.; format: toxicity, organism-based; settings: rabbit, in vivo, topical_or_ocular; procedure, shortened: as §6
Rattus norvegicus [24] = species on record: Rattus norvegicus; assay: Compound was evaluated for its inhibitory effects on passive cutaneous anaphylaxis in rats at a dose of 1 (mg / site).; format: functional; procedure, shortened: as §2
Mus musculus [25] = assay: Compound was evaluated for its inhibitory effects on 12-O-tetradecanoylphorbol-13-acetate -induced edema.
Mus musculus [26] = species on record: Mus musculus; assay: Compound was evaluated for its effective dose to inhibit picryl chloride induced delayed type hypersensitivity.
Rattus norvegicus [27] = species on record: Rattus norvegicus; assay: Compound was evaluated for its inhibitory effects on passive cutaneous anaphylaxis in rats at a dose of 2.5 (mg / site).; format: functional; procedure, shortened: as §2
Mus musculus [28] = assay: Compound was evaluated for its inhibitory effects on arachidonic acid induced ear edema at a dose of 100 (ug / ear)
Mus musculus [29] = species on record: Mus musculus; assay: Compound was evaluated for its effective dose to inhibit oxazolone- induced delayed type hypersensitivity
Mus musculus [30] = assay: Compound was evaluated for its inhibitory effects on 12-O-tetradecanoylphorbol-13-acetate (TPA) -induced edema in mouse ear at a dose of 100 ug/site; format: functional; procedure, shortened: as §1
Mus musculus [31] = assay: Compound was evaluated for its inhibitory effects on arachidonic acid (AA) induced mouse ear edema at a dose of 100 ug/ear; format: functional; procedure, shortened: as §3
Mus musculus [32] = species on record: Mus musculus; assay: Compound was evaluated for its inhibitory effects on delayed type hypersensitive reaction in mouse ears at a dose of 300 ug/site; format: functional; procedure, shortened: as §4

Structure (SMILES)	Inhibition (Mus musculus [1]) [%]	Inhibition (Rattus norvegicus [2]) [%]	Inhibition (Mus musculus [3]) [%]	IC50 (Rattus norvegicus [4]) [µg/mL]	Inhibition (Mus musculus [5]) [%]	also measured
Cc1ccc(O)c(NCCCN2CCCN(C(c3ccccc3)c3ccc(Cl)cc3)CC2)c1 (stereo not given)	87	36.4	50.3	0.013 (≈ 0.028 µM)	–	–
Cc1ccc(O)c(N(CCCN2CCC(C(O)(c3ccccc3)c3ccc(Cl)cc3)CC2)C(C)C)c1 (stereo not given)	89.3	48.3	48.5	1 (≈ 1.97 µM)	18.7	–
O=[N+]([O-])c1ccc(Cl)c([N+](=O)[O-])c1	–	–	–	–	–	Erythema (Cavia porcellus [6]): 1; Edema (Cavia porcellus [7]): 0; Edema (Cavia porcellus [8]): 4; Erythema (Cavia porcellus [9]): 0; Erythema (Cavia porcellus [10]): 0; Edema (Cavia porcellus [11]): 0; Erythema (Cavia porcellus [12]): 3; Erythema (Cavia porcellus [13]): 0; Edema (Cavia porcellus [14]): 0
Cc1ccc(O)c(N(CCCN2CCC(C(O)(c3ccccc3)c3ccccc3)CC2)C(C)C)c1	39.2	–	–	0.79 (≈ 1.67 µM)	–	–
Cc1ccc(O)c(NCCCN2CCN(C(c3ccccc3)c3ccc(Cl)cc3)CC2)c1 (stereo not given)	–	48.5	67.7	0.12 (≈ 0.267 µM)	62	Average score (Oryctolagus cuniculus [15]): 0; Average score (Oryctolagus cuniculus [16]): 0
Cc1ccc(O)c(NCCCN2CCN(C(c3ccc(F)cc3)c3ccc(F)cc3)CC2)c1	–	31.7	51	0.1 (≈ 0.221 µM)	79.2	ED50 (Mus musculus [17]): 52.9 µg/mL (≈ 117 µM); Average score (Oryctolagus cuniculus [15]): 0; ED50 (Mus musculus [18]): 47 µg/mL (≈ 104 µM); Average score (Oryctolagus cuniculus [16]): 0; ED50 (Mus musculus [19]): 47.8 µg/mL (≈ 106 µM); Inhibition (Rattus norvegicus [20]): 51.9%; ED50 (Mus musculus [21]): 107.9 µg/mL (≈ 239 µM)
Cc1ccc(O)c(N(CCCN2CCN(C(c3ccc(F)cc3)c3ccc(F)cc3)CC2)C(C)C)c1	24.2	–	–	1.2 (≈ 2.43 µM)	–	–
Cc1ccc(O)c(NCCCN2CCC(OC(c3ccc(F)cc3)c3ccc(F)cc3)CC2)c1	61.8	39	49.8	0.028 (≈ 0.06 µM)	59.3	–
Cc1ccc(O)c(N(CCCN2CCN(C(c3ccccc3)c3ccccc3)CC2)C(C)C)c1	42.6	–	–	0.29 (≈ 0.634 µM)	–	–
Cc1ccc(O)c(NCCN2CCN(C(c3ccccc3)c3ccccc3)CC2)c1	75.3	32.8	48.1	0.045 (≈ 0.112 µM)	62	–
Cc1ccc(O)c(N(C)CCCN2CCN(C(c3ccccc3)c3ccc(Cl)cc3)CC2)c1 (stereo not given)	51.8	–	–	0.27 (≈ 0.582 µM)	–	–
Cc1ccc(O)c(N(C)CCCN2CCN(C(c3ccccc3)c3ccccc3)CC2)c1	50.9	–	–	0.3 (≈ 0.698 µM)	–	–
CC(C)(C)c1ccc(O)c(NCCCN2CCN(C(c3ccccc3)c3ccc(Cl)cc3)CC2)c1 (stereo not given)	82.4	12.6	38	0.068 (≈ 0.138 µM)	60.6	–
CC(C)N(CCCN1CCN(C(c2ccccc2)c2ccc(Cl)cc2)CC1)c1cc(C(C)(C)C)ccc1O (stereo not given)	40.3	–	–	0.39 (≈ 0.73 µM)	–	–
Cc1ccc(O)c(NCCCN2CCN(C(c3ccc(Cl)cc3)c3ccc(Cl)cc3)CC2)c1	58.2	–	–	0.48 (≈ 0.991 µM)	–	–
Cc1ccc(O)c(NCCCN2CCN(C(c3ccccc3)c3ccccc3)CC2)c1	–	11.2	51	0.038 (≈ 0.0914 µM)	79.3	–
Cc1ccc(O)c(N(CCCN2CCN(C(c3ccccc3)c3ccc(Cl)cc3)CC2)C(C)C)c1 (stereo not given)	44.4	–	–	0.44 (≈ 0.894 µM)	–	–
Cc1ccc(O)c(N(CCCN2CCN(C(c3ccc(Cl)cc3)c3ccc(Cl)cc3)CC2)C(C)C)c1	26.4	–	–	2.2 (≈ 4.18 µM)	–	–
Cc1ccc(O)c(NCCCN2CCC(OC(c3ccccc3)c3ccccc3)CC2)c1	–	–	61.8	0.036 (≈ 0.0836 µM)	28.1	Inhibition (Rattus norvegicus [22]): 28.3%
Cc1ccc(O)c(NCCCN2CCC(C(O)(c3ccc(F)cc3)c3ccc(F)cc3)CC2)c1	86.9	25.4	–	0.025 (≈ 0.0536 µM)	–	–
Cc1ccc(O)c(NCCCN2CCC(C(O)(c3ccccc3)c3ccc(Cl)cc3)CC2)c1 (stereo not given)	97.5	39.2	43.7	0.041 (≈ 0.0882 µM)	80.4	Average score (Oryctolagus cuniculus [15]): 0; Average score (Oryctolagus cuniculus [16]): 0
Cc1ccc(O)c(NCCCN2CCC(C(O)(c3ccccc3)c3ccccc3)CC2)c1	89	36.8	61.5	0.029 (≈ 0.0673 µM)	77	Average score (Oryctolagus cuniculus [23]): 0; Average score (Oryctolagus cuniculus [16]): 0
Cc1ccc(O)c(NCCCN2CCC(OC(c3ccccc3)c3ccc(Cl)cc3)CC2)c1 (stereo not given)	86	26	53.6	0.084 (≈ 0.181 µM)	31.3	–
C[C@]12CCC(=O)C=C1CCC1[C@@H]2[C@@H](O)C[C@@]2(C)[C@H]1CC[C@]2(O)C(=O)CO (single isomer, unassigned) [HYDROCORTISONE]	–	–	–	–	–	Inhibition (Rattus norvegicus [24]): 6.99%; ED50 (Mus musculus [25]): 6.69 µg/mL (≈ 18.5 µM); ED50 (Mus musculus [26]): 1.2 µg/mL (≈ 3.31 µM); Inhibition (Rattus norvegicus [27]): -16.4%; ED50 (Mus musculus [28]): 3.09 µg/mL (≈ 8.52 µM); ED50 (Mus musculus [29]): 3.43 µg/mL (≈ 9.46 µM)
Cc1c(C)c2c(c(C)c1O)CC[C@@](C)(CCC[C@H](C)CCC[C@H](C)CCCC(C)C)O2 [ALPHA-TOCOPHEROL]	–	–	–	0.87 (≈ 2.02 µM)	–	–
CN(C)CCOC(c1ccccc1)c1ccccc1 [DIPHENHYDRAMINE]	–	27.9	–	–	–	ED50 (Mus musculus [30]): >300 µg/mL; ED50 (Mus musculus [31]): >300 µg/mL; ED50 (Mus musculus [32]): >300 µg/mL; Inhibition (Rattus norvegicus [20]): 52.8%
CC(C(=O)O)c1ccc(C(=O)c2cccs2)cc1 (stereo not given) [SUPROFEN]	–	-0.7	–	–	–	ED50 (Mus musculus [30]): 123.2 µg/mL (≈ 473 µM); ED50 (Mus musculus [31]): 15.4 µg/mL (≈ 59.2 µM); ED50 (Mus musculus [32]): >300 µg/mL; Inhibition (Rattus norvegicus [20]): 16.9%
